Data: ChEMBL document CHEMBL4673214, “Synthesis and antibacterial bioactivities of cationic deacetyl linezolid amphiphiles” (Eur J Med Chem, 2018)
Activity calls are given as the source filed them.

Assays:
Staphylococcus aureus [1] = assay: Antibacterial activity against Staphylococcus aureus ATCC 29213 assessed as reduction in bacterial growth incubated for 16 to 20 hrs by CLSI-based broth microdilution method; format: functional; conditions: time 16-20 hrs
Procedure, shortened: (§1)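 Broth microdilution following CLSI, in cation-adjusted Mueller-Hinton broth. Inoculum from a 4-6 h culture (~10^8 CFU/mL), diluted to ~10^6 CFU/mL. Water stocks were serially diluted in MHB (256 to 0.5 µg/mL) and mixed 1:1 with the inoculum. Plates ran 16-20 h at 37 °C. MIC was read visually. Each concentration was tested in duplicate, and the experiment was repeated at least twice.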

Staphylococcus aureus [2] = assay: Resistance ratio of compound MIC for Staphylococcus aureus ATCC 29213 after 20 passages to compound MIC for Staphylococcus aureus ATCC 29213 after 16 to 20 hrs by CLSI-based broth microdilution method; format: functional
Procedure, shortened: (§2)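 Serial passaging: after each 24 h MIC assay, cells grown at 1/2 MIC were transferred and the MIC assayed again, for 20 passages. Done with S. aureus, E. coli and MRSA. MIC plotted against days of passage. Experiment repeated twice.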

Escherichia coli [3] = assay: Resistance ratio of compound MIC for Escherichia coli ATCC 25922 after 20 passages to compound MIC for Escherichia coli ATCC 25922 after 16 to 20 hrs by CLSI-based broth microdilution method; format: functional; procedure, shortened: as §2
Escherichia coli [4] = assay: Antibacterial activity against Escherichia coli ATCC 25922 assessed as reduction in bacterial growth incubated 16 to 20 hrs by CLSI-based broth microdilution method; format: functional; conditions: time 16-20 hrs; procedure, shortened: as §1
Cell membrane [5] = assay: Induction of cytoplasmic membrane depolarization in Staphylococcus aureus ATCC 29213 at 20 ug/ml measured for 12 mins by DiSC35 dye-based fluorescence assay; format: subcellular; conditions: dose 20.0 µg/ml
Procedure, shortened: (§3)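 Mid-log bacteria were washed and resuspended at ~10^8 CFU/mL: S. aureus in PBS, E. coli in 5 mM HEPES/5 mM glucose/100 mM KCl (1:1:1). Cells were loaded with diSC35 (10 µM stock) for 30 min (S. aureus) or 40 min (E. coli, plus EDTA). Fluorescence (ex 622/em 670 nm) was read for an 8 min baseline, then every 2 min for 12 min after compound at 20 µg/mL final. Water served as control.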

Cell membrane [6] = assay: Induction of cytoplasmic membrane depolarization in Escherichia coli ATCC 25922 at 20 ug/ml measured for 12 mins by DiSC35 dye-based fluorescence assay; format: subcellular; conditions: dose 20.0 µg/ml; procedure, shortened: as §3
Cell membrane [7] = assay: Induction of outer membrane permeabilization in Escherichia coli ATCC 25922 at 20 ug/ml measured for 12 mins by NPN dye based fluorescence assay; conditions: dose 20.0 µg/ml
Procedure, shortened: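 Mid-log E. coli in HEPES/glucose/KCl at ~10^8 CFU/mL was preincubated 40 min with N-phenylnaphthylamine (10 µM stock). Fluorescence (ex 350/em 420 nm) was read for an 8 min baseline, then every 2 min for 12 min after compound at 20 µg/mL final. Water served as control.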

Cell membrane [8] = assay: Induction of inner membrane permeabilization in Escherichia coli ATCC 25922 at 20 ug/ml measured for 12 mins by propidium iodide staining based fluorescence microscopic analysis; conditions: dose 20.0 µg/ml
Procedure, shortened: (§4)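 Mid-log bacteria were washed and resuspended at ~10^8 CFU/mL and preincubated with propidium iodide (10 µM stock) for 30 min (S. aureus) or 40 min (E. coli). Fluorescence (ex 535/em 617 nm) was read on a plate for an 8 min baseline, then every 2 min for 12 min after compound at 20 µg/mL final. Water served as control.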

Cell membrane [9] = assay: Induction of inner membrane permeabilization in Staphylococcus aureus ATCC 29213 at 20 ug/ml measured for 12 mins by propidium iodide staining based fluorescence microscopic analysis; conditions: dose 20.0 µg/ml; procedure, shortened: as §4
Escherichia coli [10] = assay: Antibiofilm activity against Escherichia coli ATCC 25922 assessed as inhibition of biofilm formation incubated for 24 hrs by crystal violet staining assay; format: functional
Procedure, shortened: (§5)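 Twofold serial dilutions in MHB received 1:1000-diluted exponential-phase bacteria and were incubated 24 h at 37 °C. Wells were rinsed, stained with 0.1% crystal violet for 10 min and dissolved in ethanol, and OD540 was read. MBIC80 was the concentration inhibiting 80% of biofilm formation versus untreated wells, taken from dose-response curves.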

Staphylococcus aureus [11] = assay: Antibiofilm activity against Staphylococcus aureus ATCC 29213 assessed as inhibition of biofilm formation incubated for 24 hrs by crystal violet staining assay; format: functional; procedure, shortened: as §5
Escherichia coli [12] = assay: Antibiofilm activity against 24 hrs preformed biofilm of Escherichia coli ATCC 25922 assessed as eradication of preformed biofilm incubated for 24 hrs by crystal violet staining assay; format: functional
Staphylococcus aureus [13] = assay: Antibiofilm activity against 24 hrs preformed biofilm of Staphylococcus aureus ATCC 29213 assessed as eradication of preformed biofilm incubated for 24 hrs by crystal violet staining assay; format: functional
[14] = Hemolytic activity in sheep RBC incubated for 1 hr; format: ADME, cell-based, Ovis aries, Erythrocyte; conditions: sheep red blood cells (erythrocytes)
Procedure, shortened: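 Sheep RBCs were resuspended at 5% in PBS and mixed 3:1 with serial dilutions (2560 to 5 µg/mL, pre-mixing levels), then incubated 1 h at 37 °C. After centrifugation, supernatant A540 was read. Hemolysis % was calculated as (A−A0)/(Atotal−A0)×100, with untreated RBCs as 0% and 0.1% Triton X-100 as total lysis.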

Enterobacteriaceae [15] = assay: Antibacterial activity against NDM1 producing carbapenem-resistant Enterobacteriaceae clinical isolate 10 assessed as reduction in bacterial growth incubated for 16 to 20 hrs by CLSI-based broth microdilution method; format: functional; conditions: time 16-20 hrs
Procedure, shortened: (§6)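 Clinical isolates tested by broth microdilution in cation-adjusted Mueller-Hinton broth. Cultures grown 4-6 h (~10^8 CFU/mL) were diluted to ~10^6 CFU/mL and mixed 1:1 with compound serial dilutions made from 256 down to 0.5 µg/mL (pre-mixing). Plates held at 37 °C for 16-20 h, then read for growth. Each concentration run in duplicate, whole experiment at least twice.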

Enterobacteriaceae [16] = assay: Antibacterial activity against NDM1 producing carbapenem-resistant Enterobacteriaceae clinical isolate 8 assessed as reduction in bacterial growth incubated for 16 to 20 hrs by CLSI-based broth microdilution method; format: functional; conditions: time 16-20 hrs; procedure, shortened: as §6
Enterobacteriaceae [17] = assay: Antibacterial activity against NDM1 producing carbapenem-resistant Enterobacteriaceae clinical isolate 7 assessed as reduction in bacterial growth incubated for 16 to 20 hrs by CLSI-based broth microdilution method; format: functional; conditions: time 16-20 hrs; procedure, shortened: as §6
Enterobacteriaceae [18] = assay: Antibacterial activity against NDM1 producing carbapenem-resistant Enterobacteriaceae clinical isolate 6 assessed as reduction in bacterial growth incubated for 16 to 20 hrs by CLSI-based broth microdilution method; format: functional; conditions: time 16-20 hrs; procedure, shortened: as §6
Enterobacteriaceae [19] = assay: Antibacterial activity against NDM1 producing carbapenem-resistant Enterobacteriaceae clinical isolate 5 assessed as reduction in bacterial growth incubated for 16 to 20 hrs by CLSI-based broth microdilution method; format: functional; conditions: time 16-20 hrs; procedure, shortened: as §6
Enterobacteriaceae [20] = assay: Antibacterial activity against NDM1 producing carbapenem-resistant Enterobacteriaceae clinical isolate 4 assessed as reduction in bacterial growth incubated for 16 to 20 hrs by CLSI-based broth microdilution method; format: functional; conditions: time 16-20 hrs; procedure, shortened: as §6
Enterobacteriaceae [21] = assay: Antibacterial activity against NDM1 producing carbapenem-resistant Enterobacteriaceae clinical isolate 3 assessed as reduction in bacterial growth incubated for 16 to 20 hrs by CLSI-based broth microdilution method; format: functional; conditions: time 16-20 hrs; procedure, shortened: as §6
Enterobacteriaceae [22] = assay: Antibacterial activity against NDM1 producing carbapenem-resistant Enterobacteriaceae clinical isolate 2 assessed as reduction in bacterial growth incubated for 16 to 20 hrs by CLSI-based broth microdilution method; format: functional; conditions: time 16-20 hrs; procedure, shortened: as §6
Enterobacteriaceae [23] = assay: Antibacterial activity against NDM1 producing carbapenem-resistant Enterobacteriaceae clinical isolate 1 assessed as reduction in bacterial growth incubated for 16 to 20 hrs by CLSI-based broth microdilution method; format: functional; conditions: time 16-20 hrs; procedure, shortened: as §6
Klebsiella pneumoniae [24] = assay: Antibacterial activity against carbapenem-resistant Klebsiella pneumoniae clinical isolate 10 assessed as reduction in bacterial growth incubated for 16 to 20 hrs by CLSI-based broth microdilution method; format: functional; conditions: time 16-20 hrs; procedure, shortened: as §6
Klebsiella pneumoniae [25] = assay: Antibacterial activity against carbapenem-resistant Klebsiella pneumoniae clinical isolate 9 assessed as reduction in bacterial growth incubated for 16 to 20 hrs by CLSI-based broth microdilution method; format: functional; conditions: time 16-20 hrs; procedure, shortened: as §6
Klebsiella pneumoniae [26] = assay: Antibacterial activity against carbapenem-resistant Klebsiella pneumoniae clinical isolate 8 assessed as reduction in bacterial growth incubated for 16 to 20 hrs by CLSI-based broth microdilution method; format: functional; conditions: time 16-20 hrs; procedure, shortened: as §6
Klebsiella pneumoniae [27] = assay: Antibacterial activity against carbapenem-resistant Klebsiella pneumoniae clinical isolate 7 assessed as reduction in bacterial growth incubated for 16 to 20 hrs by CLSI-based broth microdilution method; format: functional; conditions: time 16-20 hrs; procedure, shortened: as §6
Klebsiella pneumoniae [28] = assay: Antibacterial activity against carbapenem-resistant Klebsiella pneumoniae clinical isolate 6 assessed as reduction in bacterial growth incubated for 16 to 20 hrs by CLSI-based broth microdilution method; format: functional; conditions: time 16-20 hrs; procedure, shortened: as §6
Klebsiella pneumoniae [29] = assay: Antibacterial activity against carbapenem-resistant Klebsiella pneumoniae clinical isolate 5 assessed as reduction in bacterial growth incubated for 16 to 20 hrs by CLSI-based broth microdilution method; format: functional; conditions: time 16-20 hrs; procedure, shortened: as §6
Klebsiella pneumoniae [30] = assay: Antibacterial activity against carbapenem-resistant Klebsiella pneumoniae clinical isolate 4 assessed as reduction in bacterial growth incubated for 16 to 20 hrs by CLSI-based broth microdilution method; format: functional; conditions: time 16-20 hrs; procedure, shortened: as §6
Klebsiella pneumoniae [31] = assay: Antibacterial activity against carbapenem-resistant Klebsiella pneumoniae clinical isolate 3 assessed as reduction in bacterial growth incubated for 16 to 20 hrs by CLSI-based broth microdilution method; format: functional; conditions: time 16-20 hrs; procedure, shortened: as §6
Klebsiella pneumoniae [32] = assay: Antibacterial activity against carbapenem-resistant Klebsiella pneumoniae clinical isolate 2 assessed as reduction in bacterial growth incubated for 16 to 20 hrs by CLSI-based broth microdilution method; format: functional; conditions: time 16-20 hrs; procedure, shortened: as §6
Enterobacteriaceae [33] = assay: Antibacterial activity against NDM1 producing carbapenem-resistant Enterobacteriaceae clinical isolate 9 assessed as reduction in bacterial growth incubated for 16 to 20 hrs by CLSI-based broth microdilution method; format: functional; conditions: time 16-20 hrs; procedure, shortened: as §6
Salmonella enterica = assay: Antibacterial activity against Salmonella enterica ATCC 8387 assessed as reduction in bacterial growth incubated for 16 to 20 hrs by CLSI-based broth microdilution method; format: functional; conditions: time 16-20 hrs; procedure, shortened: as §1
Klebsiella pneumoniae [34] = assay: Antibacterial activity against carbapenem-resistant Klebsiella pneumoniae clinical isolate 1 assessed as reduction in bacterial growth incubated for 16 to 20 hrs by CLSI-based broth microdilution method; format: functional; conditions: time 16-20 hrs; procedure, shortened: as §6

CCn1cc(C(=O)O)c(=O)c2cc(F)c(N3CCNCC3)cc21 [NORFLOXACIN]
1 µg/mL: MIC (Staphylococcus aureus [1])
256: Ratio (Staphylococcus aureus [2])

COLISTIN
32: Ratio (Escherichia coli [3])
0.5 µg/mL: MIC (Escherichia coli [4])

CC(=O)NC[C@H]1CN(c2ccc(N3CCOCC3)c(F)c2)C(=O)O1 [LINEZOLID]
26.8 µg/mL: MBIC80 (Staphylococcus aureus [11])
> 64 µg/mL: MIC (Enterobacteriaceae [15]) | MIC (Enterobacteriaceae [16]) | MIC (Enterobacteriaceae [17]) | MIC (Enterobacteriaceae [18]) | MIC (Enterobacteriaceae [19]) | MIC (Enterobacteriaceae [20]) | MIC (Enterobacteriaceae [21]) | MIC (Enterobacteriaceae [22]) | MIC (Enterobacteriaceae [23]) | MIC (Klebsiella pneumoniae [24]) | MIC (Klebsiella pneumoniae [25]) | MIC (Klebsiella pneumoniae [26]) | MIC (Klebsiella pneumoniae [27]) | MIC (Klebsiella pneumoniae [28]) | MIC (Klebsiella pneumoniae [29]) | MIC (Klebsiella pneumoniae [30]) | MIC (Klebsiella pneumoniae [31]) | MIC (Klebsiella pneumoniae [32]) | MIC (Enterobacteriaceae [33]) | MIC (Salmonella enterica) | MIC (Escherichia coli [4]) | MIC (Klebsiella pneumoniae [34])
550 µg/mL: HC50 at 1 h [14]
36.1 µg/mL: MBIC90 (Staphylococcus aureus [11])
>128 µg/mL: MBIC80 (Escherichia coli [10]) | MBIC90 (Escherichia coli [10]) | MBEC (Escherichia coli [12]) | MBEC80 (Escherichia coli [12]) | MBEC90 (Escherichia coli [12]) | MBEC (Staphylococcus aureus [13]) | MBEC80 (Staphylococcus aureus [13]) | MBEC90 (Staphylococcus aureus [13])
inactive: Activity (Cell membrane [5]) | Activity (Cell membrane [6]) | Activity (Cell membrane [7]) | Activity (Cell membrane [8]) | Activity (Cell membrane [9])
